# Biological target: T1, 3-hydroxy-3-methylglutaryl-coenzyme A reductase (Schizosaccharomyces pombe 972h-, UniProt Q10283)
# T1 sequence (Q10283 whole entry): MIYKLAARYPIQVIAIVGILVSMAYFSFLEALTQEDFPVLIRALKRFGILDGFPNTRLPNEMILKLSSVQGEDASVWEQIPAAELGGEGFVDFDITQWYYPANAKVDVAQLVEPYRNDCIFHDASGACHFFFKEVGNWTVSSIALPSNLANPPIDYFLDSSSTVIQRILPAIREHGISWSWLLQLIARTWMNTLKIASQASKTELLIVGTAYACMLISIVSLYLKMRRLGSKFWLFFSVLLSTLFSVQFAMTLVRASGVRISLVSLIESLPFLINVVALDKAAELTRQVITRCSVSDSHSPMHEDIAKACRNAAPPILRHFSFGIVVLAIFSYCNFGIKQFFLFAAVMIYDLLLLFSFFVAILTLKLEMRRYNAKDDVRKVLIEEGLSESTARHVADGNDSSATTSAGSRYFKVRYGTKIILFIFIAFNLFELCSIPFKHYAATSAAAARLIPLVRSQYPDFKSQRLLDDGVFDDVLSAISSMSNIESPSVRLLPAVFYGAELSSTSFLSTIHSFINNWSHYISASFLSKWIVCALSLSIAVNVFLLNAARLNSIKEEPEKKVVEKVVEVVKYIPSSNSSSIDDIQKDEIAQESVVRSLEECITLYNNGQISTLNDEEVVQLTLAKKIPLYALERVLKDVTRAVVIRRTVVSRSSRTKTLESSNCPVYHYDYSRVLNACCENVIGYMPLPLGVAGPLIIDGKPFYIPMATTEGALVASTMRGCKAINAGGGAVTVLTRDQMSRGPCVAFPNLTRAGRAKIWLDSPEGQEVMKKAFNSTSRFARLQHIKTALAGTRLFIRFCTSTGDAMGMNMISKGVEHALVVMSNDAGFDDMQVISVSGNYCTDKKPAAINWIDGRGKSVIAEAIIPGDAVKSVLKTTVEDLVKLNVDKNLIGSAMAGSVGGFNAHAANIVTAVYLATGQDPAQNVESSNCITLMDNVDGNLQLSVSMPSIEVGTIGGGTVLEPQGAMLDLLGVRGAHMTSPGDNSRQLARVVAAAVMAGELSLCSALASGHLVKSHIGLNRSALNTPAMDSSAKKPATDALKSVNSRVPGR
# Test: Inhibition of Schizosaccharomyces pombe HMG-CoA reductase by spectrophotometry
# Details: read-out: IC50
# Procedure, shortened: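 Membrane HMGR partially purified from S. pombe 972 h (YPD, 28 °C, 48 h) via centrifugation, Triton X-100 solubilization, 65 °C heat step, ammonium sulfate and calcium phosphate gel. Enzyme activated 37 °C 30 min, pre-incubated with compound (DMSO stocks 1–5 mM) 30 min at 37 °C. Assay: 200 µg enzyme, 0.13 mM HMG-CoA, 50 mM Tris-HCl pH 7.5; started with 0.13 mM NADPH; A340 decrease over 2 min; triplicate; IC50 derived.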
row,IC50,SMILES
1,144 µM,C=CCc1cc(OC)c(OCC(=O)O)cc1[N+](=O)[O-]
2,239 µM,C=CCc1ccc(OCCNC(=O)c2cccc(Cl)c2)c(OC)c1
3,129 µM,C/C=C/c1ccc(OCCNC(=O)c2ccc(Cl)cc2)c(OC)c1
4,197 µM,CCc1ccc(OCC(=O)OC)c([N+](=O)[O-])c1
5,182 µM,CCOC(=O)COc1cccc(C)c1
6,167 µM,C/C=C/c1cc(OC)c(OC)cc1N
7,84.6 µM,CCCCCc1cc(OC)c(OC)cc1OC
8,73.4 µM,C=CCc1ccc(OCC(=O)O)c(OC)c1
9,1620 µM,CCOC(=O)COc1cccc(CC)c1
10,156 µM,C=CCc1ccc(OCC(=O)OCC)c(OC)c1
11,153 µM,CCC(O)c1cc(OC)c(OC)cc1N (stereo not drawn)
12,506 µM,CCc1ccccc1OCC(=O)OC

row,SMILES,IC50
1,C/C=C/c1cc(OC)c(OC)cc1OC [TRANS-ASARONE],2490 µM

# Reference: ChEMBL document CHEMBL1166015, “Design, synthesis, and docking of highly hypolipidemic agents: Schizosaccharomyces pombe as a new model for evaluating alpha-asarone-based HMG-CoA reductase inhibitors” (Bioorg Med Chem, 2010)
